Usually IC50 stands for the point on the concentration scale where inhibition reaches its midpoint. Usually inhibition in vivo stands for the percentage by which the read-out fell short of the control. As a reminder, the inhibition is the drop in the measured response relative to a control, in per cent.

The text below walks through data of ChEMBL document CHEMBL1955718, “Discovery of new orally effective analgesic and anti-inflammatory hybrid furoxanyl N-acylhydrazone derivatives” (Bioorg Med Chem, 2012).

The subject of series [1] is HT-29. In words: Inhibition of TNFalpha-induced NF-kappaB activation expressed in human HT-29 cells coexpressing hrGFP at 100 uM after 24 hrs by propidium iodide staining-based flow cytometric analysis relative to control. The class given is cell-based. An outline of the steps: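 HT-29 cells stably expressing NF-κB-driven hrGFP given compound (DMSO <0.5%) for 2 h at the maximum non-cytotoxic concentration, then TNF-α at 3 ng/mL final for 18–24 h. Cells trypsinised and stained with propidium iodide; 5000 events gated on FSC/SSC. The %GFP-positive among PI-excluding live cells is normalised to TNF-α/DMSO control, ± SD.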
A general note: A flow cytometer gives signals particle by particle.

The nature of series [2]: Cytotoxicity against human HT-29 cells expressing NF-kappaB-hrGFP assessed as highest non-cytotoxic dose for 100% cell survival after 24 hrs by MTT assay. Type of series: cell-based. The settings on record: read-out: Activity. An outline of the steps: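 HT-29 cells stably carrying pNF-κB-hrGFP, seeded at 0.5 × 10^6/mL in DMEM with 10% FBS, grown 24 h at 37 °C, 5% CO2. Compounds added in DMSO (<0.5% v/v final) at 12.5–400 µM for 24 h. Viability by MTT reduction (2 h), formazan dissolved in DMSO/glycine buffer, read at 560 nm.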
In general terms: Tetrazolium assays rely on reduction of a dye to a coloured formazan, in cell work by metabolically active cells.

Series [3] can be described thus: Cytotoxicity against mouse […] cells after 48 hrs by MTT assay. Type of series: cell-based. An outline of the steps:
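J774 macrophages in DMEM (4 mM L-glutamine, 10% heat-inactivated FBS) were seeded at 1 × 10^5 cells/well and grown for 48 h at 37 °C, 5% CO2. They were then exposed to compounds at 25–400 µM for 48 h. MTT (0.1 mg/mL final) was added for 3 h, formazan was dissolved in DMSO/glycine buffer pH 10.5, and absorbance was read at 560 nm to give an IC50.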

Series [4] relates to HT-29. In words: Pro-inflammatory activity in NFkappaB-GFP transfected human HT-29 cells at 25 to 400 uM after 24 hrs by propidium iodide staining-based flow cytometric analysis. The class given is ADME, cell-based. The conditions noted are these: ht-29, 24 h. An outline of the steps: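 Reporter HT-29-NF-κB-hrGFP cells given compound alone, without TNF-α, for 18–24 h at 37 °C after the same 2 h pre-incubation. GFP-positive live (propidium iodide-excluding) cells counted by flow cytometry; IL-8 in supernatant measured by bead-based flow cytometry.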

In series [5] the test system is Rattus norvegicus. Put plainly: Antiinflammatory activity in albino rat assessed as inhibition of carrageenan-induced paw edema at 100 umol/kg, po administered 1 hr before carrageenan challenge measured after 3 hrs by plethysmometric analysis relative to control. Type of series: functional. An outline of the steps:
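Albino rats of both sexes (150–200 g) were dosed orally as a suspension in 1% Tween 80 in saline, with vehicle controls. After 1 h, 0.1 mL 1% carrageenan or saline was injected subplantar. Paw volume was read by glass plethysmometer at 3 h. Edema = carrageenan-paw minus saline-paw volume; % inhibition vs vehicle; Student t-test.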

Series [6] has as its system Glycine max. Put plainly: Inhibition of soybean lipoxygenase using arachidonic acid as substrate at 50 uM. An outline of the steps:
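Soybean 15-lipoxygenase kit assay, arachidonic acid substrate, H2O2 as lipoxygenating agent in 0.1 M Tris-HCl pH 7.4. Single-point screen at 50 µM. IC50 found by varying concentration over 10–100 µM. Quercetin at 4 µM as positive control; duplicate means; Student t-test.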

Series [7] has as its target T1, Prostaglandin G/H synthase 1 (Ovis aries) (UniProt P05979).
T1 sequence (whole entry): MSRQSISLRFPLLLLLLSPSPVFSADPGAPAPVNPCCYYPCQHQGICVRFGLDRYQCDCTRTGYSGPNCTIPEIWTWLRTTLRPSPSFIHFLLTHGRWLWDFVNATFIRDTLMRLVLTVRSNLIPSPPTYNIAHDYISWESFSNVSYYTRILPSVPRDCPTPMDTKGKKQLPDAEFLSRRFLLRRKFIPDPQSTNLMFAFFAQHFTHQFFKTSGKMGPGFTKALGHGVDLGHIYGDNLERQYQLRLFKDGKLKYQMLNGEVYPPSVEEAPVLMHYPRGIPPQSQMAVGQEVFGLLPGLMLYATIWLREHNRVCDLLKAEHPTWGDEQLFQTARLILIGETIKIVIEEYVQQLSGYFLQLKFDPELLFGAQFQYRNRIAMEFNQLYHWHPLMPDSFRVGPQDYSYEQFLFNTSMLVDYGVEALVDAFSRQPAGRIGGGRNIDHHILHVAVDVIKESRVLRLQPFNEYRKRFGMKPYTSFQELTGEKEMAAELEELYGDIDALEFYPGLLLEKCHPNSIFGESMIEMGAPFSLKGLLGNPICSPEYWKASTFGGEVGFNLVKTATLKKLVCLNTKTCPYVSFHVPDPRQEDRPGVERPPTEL
Put plainly: Inhibition of ovine COX-1 at 10 uM. An outline of the steps:
(§1)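 Isolated ovine COX-1 and human recombinant COX-2 tested by ELISA-based inhibitor screening kit with compound at 10 and 50 µM. Positive control indomethacin at 0.1 µM (COX-1) or 6 µM (COX-2). Mean of duplicates; Student t-test.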

Series [8] concerns the target T1, Prostaglandin G/H synthase 1 (Ovis aries). In words: Inhibition of ovine COX-1 at 50 uM. An outline of the steps:
as §1

In series [9] the target is T2, Prostaglandin G/H synthase 2 (Homo sapiens) (UniProt P35354).
T2 sequence (whole entry): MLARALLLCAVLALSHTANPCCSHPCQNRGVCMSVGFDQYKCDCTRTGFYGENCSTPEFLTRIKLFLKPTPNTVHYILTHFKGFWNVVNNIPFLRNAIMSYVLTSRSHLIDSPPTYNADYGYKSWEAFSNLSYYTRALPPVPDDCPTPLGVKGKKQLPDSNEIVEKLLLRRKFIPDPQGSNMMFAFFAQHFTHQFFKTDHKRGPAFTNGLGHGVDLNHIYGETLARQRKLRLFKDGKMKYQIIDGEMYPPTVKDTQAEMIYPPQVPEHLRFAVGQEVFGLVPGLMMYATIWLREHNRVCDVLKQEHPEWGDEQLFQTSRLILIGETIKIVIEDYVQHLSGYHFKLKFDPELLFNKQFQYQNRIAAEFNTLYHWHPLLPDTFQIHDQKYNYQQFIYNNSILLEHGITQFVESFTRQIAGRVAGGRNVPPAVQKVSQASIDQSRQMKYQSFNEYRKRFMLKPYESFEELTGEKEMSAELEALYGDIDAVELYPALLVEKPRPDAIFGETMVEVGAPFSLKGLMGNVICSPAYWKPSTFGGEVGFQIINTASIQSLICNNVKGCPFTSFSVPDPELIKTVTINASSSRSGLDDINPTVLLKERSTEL
Put plainly: Inhibition of human recombinant COX-2 at 10 uM. An outline of the steps:
as §1

The target in series [10] is T2, Prostaglandin G/H synthase 2 (Homo sapiens). In words: Inhibition of human recombinant COX-2 at 50 uM. An outline of the steps: as §1
Series [11] relates to Mus musculus. Put plainly: Analgesic activity in albino mouse assessed as inhibition of acetic acid-induced abdominal constriction at 100 umol/kg, po administered 1 hr before acetic acid challenge measured after 30 mins relative to control. Type of series: functional. The settings on record: Abdomen. An outline of the steps:
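Albino mice of both sexes (18–23 g) were dosed orally as a suspension in 5% arabic gum in saline, with vehicle controls. After 1 h they received 0.6% acetic acid ip (0.1 mL/10 g). Constrictions were counted for 20 min starting 10 min after injection. Data are % inhibition vs vehicle, mean ± SEM, Student t-test.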

SMILES strings stand for the structures.

Consider `Cc1c(C(=O)N/N=C/c2ccc(N(C)C)cc2)no[n+]1[O-]`, for which the NF-kappaB activity (% of TNF-alpha control) in [1] came out at 150%. Moreover, the MNTC at 24 h in [2] amounted to 100 µM. Besides, 129 µM corresponded to half-maximal inhibition in series [3] (IC50). For the same compound, in series [4], the Activity result is listed as “Non-toxic”. In addition, in series [5], the inhibition in vivo at 100 µmol/kg stood at 19%. For the same compound, the inhibition in series [6] worked out at 0%; in series [7], 22.5%; in series [8], 25.3%; in series [9] it was 17.8%; in [10] it was 22%.
As for `Cc1[nH]cnc1C(=O)N/N=C/c1ccc2no[n+]([O-])c2c1`, in series [2], the MNTC at 24 h turned out to be 50 µM. The compound also returned an IC50 in series [3] of 38 µM. The Activity result in series [4] was “Non-toxic”. The results for the inhibition in vivo at 100 µmol/kg in series [11] and in series [5] were 46% and 31%, respectively. Moreover, the inhibition in series [6] is 0%; in [7], 25.9%; in [8], 22.3%; in series [9] it was 19.6%; in series [10], 6.4%.
For `O=C(N/N=C/c1c(-c2ccccc2)no[n+]1[O-])c1ccc2c(c1)OCO2`, in series [1], the NF-kappaB activity (% of TNF-alpha control) turned out to be 12%. Moreover, the MNTC at 24 h in series [2] stood at 100 µM. Moreover, in series [3], the half-maximal inhibitory concentration (IC50) turned out to be 191 µM. Besides, in [4], the Activity result is given as “Non-toxic”. The inhibition in vivo at 100 µmol/kg in series [11] came out at 42%; in series [5], 0%. The inhibition in series [6] turned out to be 0%; in series [7] it was 27%; in series [8] it was 28.5%; in series [9] it was 13.1%; in series [10] it was 11.9%.
